Test results as given in the EternaBench riboswitch data.

Tested on: MS2 coat protein
Test: apparent Kd, MS2 coat protein; higher = weaker binding; RNA-MaP array; FMN 200 µM where present
Outline: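 Stalled E. coli RNA polymerase transcribed the designs on Illumina sequencing-chip clusters. SNAP-549-labelled MS2 coat protein was titrated from 0.7 or 1.5 nM, doubling to 3 µM, without and then with constant ligand, in 100 mM Tris-HCl pH 7.5, 80 mM KCl, 4 mM MgCl2, BSA, DTT, yeast tRNA and Tween-20. Per-cluster binding curves were fitted to green signal normalised to red-channel RNA signal and control-cluster median Fmax. The apparent Kd is the median of the filtered fits.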

[1] = designed as: OFF switch for flavin mononucleotide, no ligand
[2] = ligand present: flavin mononucleotide, designed as: OFF switch for flavin mononucleotide
[3] = designed as: ON switch for flavin mononucleotide, no ligand
[4] = ligand present: flavin mononucleotide, designed as: ON switch for flavin mononucleotide

Row | Sequence | apparent Kd [1] | apparent Kd [2] | apparent Kd [3] | apparent Kd [4]
1 | UGAUAGAGCCUAGGAUAUUCGGAUCUACUACAAGGAGAAGGAGGUAGUCGGUGACGAACAUGAGGAUCACCCAUGUCGUCCUUC | 67.8 nM | 69.9 nM |  | 
2 | AAACAAGAAGGAUAUACAUUAUCGGAUCUUCCGGCAAUGCCACAUGAGGAUCACCCAUGUAGAAGGUCUAAAUU | 12.3 nM | 18.9 nM |  | 
3 | CCUAAGGAGACAGGAUAUAGUGUGGUGGCCGGGCUCCCACGGCGAGCGGCACUAGAAGGGUCACUACAUGAGGAUCACCCAUGU |  |  | 30.3 nM | 15.6 nM
4 | GCUGGGUCAGGAUAUACGAGAUCGAAAGAUCGAAGAUCCGUACAUGAGGAUCACCCAUGUAGAAGGGACUGGGC | 21.4 nM | 44.7 nM |  | 
5 | CUCGUGUGAGGAUAUCUAUUCCACGGACGGGAGUCUUGAAGAGAGAAGGCACAUGAGGAUCACCCAUGUAAUAA |  | 33.7 nM |  | 
6 | GACAGCGACACAGGAUAUGUCAAUUUUACAUGAGGAUCACCCAUGUCCGAAGCAGAAGGGUGAUCGCACGCACACUAAGCCAUG |  |  | 86.5 nM | 98.3 nM
7 | AGACUCUCUGGAGGAUAUCAUAGUCGUUGACUAUGAGAAGGUUAGCUAUCUUACAUGAGGAUCACCCAUGUGAUCUCUCUCGAG | 18.1 nM | 14.6 nM |  | 
8 | CGAUAUUAUGUCAGGAUAUACAUUGCGAAAGCAAUGUAGAAGGGACAUGAGGAUCACCCAUGUCCUAACUAUCG | 12.5 nM | 14.2 nM |  | 
9 | GGCGGUCGGGAGGAUAUUCGGGCUGUUUGGCUUGGAGAAGGCUCGACAUGAGGAUCACCCAUGUUGGUGUUCUU | 387 nM | 40.8 nM |  | 
10 | CCGGGACAUGAGGAUCACCCAUGUUUCGUUUGUAGUAAAACACAGGAUAUGAUGAAACAGGUUUCUCAGAAGGGUGUUCCGAAA |  |  | 81.3 nM | 55.3 nM
11 | GUGCACAUUCGAGGAUAUCGGAGAGAGAUCAUUCGAGAAGGCGAUUCAUGAUGUAUUAUCCUGGACAUGAGGAUCACCCAUGUG |  |  | 361 nM | 107 nM
12 | AAAAAAAAAGUCGAGGAUAUCCACAUGGCUACAUGAGGAUCACCCAUGUGAAGAAAAGCACAUGAGGAGAAGGCGACAAAAAAAAA |  |  | 28.1 nM | 13.7 nM
13 | GCACGGCAUGUAGGAUAUCGAGCGCCGGGCGCUCGAGAAGGACAUGAGGAUCACCCAUGUGCUCACAGUGAGUGAGUGCUGUGC | 19.6 nM | 37.4 nM |  | 
14 | CUCGGACAUGAGGAUCACCCAUGUGAGGAUAUGGUGCUAUCGUCAUUAGACGAUUGCGUUAGAAGGCACAUUUU | 31.4 nM | 80.1 nM |  | 
15 | UGUUGUAUUACAGGAUAUCUAUUAGUUUUGUUUAGAGAAGGGUAUUCACAUGAGGAUCACCCAUGUAUAUACGAGGAAGUUGUG |  |  | 59 nM | 65.2 nM
16 | AACAGGUUCACAUGAGGAUCACCCAUGUUAGCCUAACGUAGGAGAAGGACGGUAGCUGGGCUGACGUAGGAUAUCCUACUGUGA |  |  | 9.22 nM | 4.8 nM
17 | AAGCAUUGGCUUCUCAUCUACAUGAGGAUCACCCAUGUCGGGAGAAGGAGGCUUUGACGACUAGCCUAGGAUAUCCUAACGUGC | 5.65 nM | 6.15 nM |  | 
18 | GUGACGAAUGUAGGAUAUGCUGAGGAAUACUCAGCAGAAGGACAUGAGGAUCACCCAUGUCAUCCUUAUAAUAAAUAACGUCAC | 12.6 nM | 18.1 nM |  | 
19 | GCGAUUUUGUAAGGAUAUACACGAGUUUCAAGUGUAGAAGGUACUUACAUGAGGAUCACCCAUGUAUACUUGGAUAAUAGUCGC |  |  | 27.9 nM | 23.3 nM
20 | AGAUGACAAUGUCAUCUUCGACGGACAUGAGGAUCACCCAUGUAGGAUAUGCUACUCAAAGAGUAGCAGAAGGACAUGUGUCUU | 22.2 nM | 74.8 nM |  | 
21 | AAACAUGUCCGAGGAUAUCUGGAAACACUUUCAAGAGAAGGCGGACAUGAGGAUCACCCAUGUCUCUCCUCAUCAAAUCCAAGU | 6.53 nM | 30.2 nM |  | 
